In the library only some 2.3% were active in any assay of this set; here they are far more common.
TRPC4 inh – inhibitors of mouse TRPC4 channel, primary screen, Fluo4 calcium, HEK293 TRPC4beta/mu-opioid cells | B-score at 10 µM | DAMGO-evoked Fluo4 calcium flux; active compounds read low | Short transient receptor potential channel 4 (Mus musculus), Q9QUQ5 | 300,000 tested, 0.39% active;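 active = B-score over 3 SD under the library average, no early fluorescence shift, positive overall ratio signal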
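material = TRPC4beta/mu-opioid receptor HEK293 cell line | probe or stimulus = sequential submaximal and maximal DAMGO stimulation | compound dosing = one concentration per compound | measured by = Fluo4 Ca2+ flux fluorescence | evaluation = integrated fluorescence ratio relative to baseline, converted to per-well B score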
TRPC4 agonist – activators of mouse TRPC4 channel, primary screen, Fluo4 calcium, HEK293 TRPC4beta/mu-opioid cells; Short transient receptor potential channel 4 (Mus musculus), Q9QUQ5; Fluo4 calcium fluorescence; active compounds read high; B-score at 10 µM; 310,000 tested, 0.49% active;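 active = B-score above 5 SD of library B-scores, and initial fluorescence ratio not above library mean plus 5 SD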;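 also: positive B-score marks a calcium rise read as TRPC4 activation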
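Test system: HEK293 cells stably co-expressing mouse TRPC4beta and mu-opioid receptor | Schedule: Fluo4 dye loading 45 min at room temperature, 110 s recording | Measured by: Kinetic Fluo4 calcium fluorescence, 5 s baseline at 1 Hz | Evaluation: B score of integrated ratio | Controls: Buffer (low) and maximal DAMGO (high)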
TRPC6 activator – mouse TRPC6 channel activators, primary screen, cell-based, HEK293, membrane potential dye | B-score at 10 µM | HEK293-TRPC6 membrane potential dye fluorescence; active compounds read high | AID 2550, 2010 | 310,000 tested, 0.13% active | Short transient receptor potential channel 6 (Mus musculus), Q61143;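 active = B-score of the integrated fluorescence ratio above library mean plus 3 SD, and starting fluorescence ratio within library mean plus 5 SD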;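 also: higher score means more depolarization so channel activation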
TRPC6 inhibitor – mouse TRPC6 channel inhibitors, primary screen, cell-based, HEK293, membrane potential dye; Short transient receptor potential channel 6 (Mus musculus), Q61143; ACh-evoked depolarization; active compounds read low; B-score at 10 µM; 310,000 tested, 1.1% active;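 active = B-score under library mean minus 3 SD, initial fluorescence not abnormally high, positive integrated signal ratio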;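 also: B-score derived from integrated fluorescence ratio over the kinetic read; more negative B-score means stronger inhibition of depolarization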
Yeast superoxide – reduction of superoxide in aged yeast, primary screen, HTS. S. cerevisiae aged cells, superoxide DHE fluorescence; active compounds read low. superoxide response (% of plate mean), % at 10 µM. 330,000 tested, 0.18% active;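 active = superoxide response under a set limit, about three screen SD below normal, cut at about 65% in these data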;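 also: yeast aged for seven days with compound at 30 °C before DHE staining; 100% = average MFI of all compound-treated wells on the plate with controls excluded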
TRPC4 potent – positive allosteric modulators of TRPC4, primary screen, cell-based, mouse TRPC4beta, HEK293 mu-opioid, Fluo-4 calcium. B-score at 10 µM. AID 2227, 2009. Short transient receptor potential channel 4 (Mus musculus), Q9QUQ5. DAMGO EC20, Fluo-4 Ca2+ flux; active compounds read high. 310,000 tested, 0.42% active;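 active = B-score of calcium response area above 5 SD of library B-scores, with initial fluorescence ratio within 5 SD of library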;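 also: B-score of integrated fluorescence ratio over time as area under calcium response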
TRPC4 spec 2 – second check of whether TRPC6 inhibitors also affect mouse TRPC4. HEK293 TRPC4/MOR, membrane potential dye fluorescence; channel activated by saturating DAMGO dose. inhibition, % at 10 µM. 920 tested, 42% active. shares compounds with TRPC6 inhibitor. AID 2776;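 active = compounds whose fluorescence signal differed from control wells by over 3 SD, either direction, in both duplicate plates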
TRPC4 spec – mouse TRPC4 modulation by TRPC6 hits, confirmation, selectivity assay for TRPC6 inhibitor project, cell-based, HEK293 TRPC4/mu-opioid, membrane potential dye; 920 tested, 61% active; membrane potential fluorescence; AID 2777, 2010; activity change, negative = inhibition, % at 10 µM; shares compounds with TRPC6 inhibitor;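 active = rise or fall in signal beyond 3 SD of buffer-only wells in both replicate plates, either sign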;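 also: integrated kinetic ratio of fluorescence range over baseline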
HEK293 MPD ctr 2-1 – nonspecific membrane potential effects, parental HEK293, confirmation, counter-screen for TRPC6 inhibitor project, cell-based, second counter screen. 920 tested, 31% active. signal change vs control, % at 10 µM. shares compounds with TRPC6 inhibitor. parental HEK293 membrane potential dye fluorescence; maximal acetylcholine challenge after compound addition;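 active = membrane potential signal moving either way by over 3 SD of the maximum-effect control, in both duplicate plates, meaning non-specific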
HEK293 MPD ctr-1 – membrane potential modulation in parental HEK293, confirmation, counter-screen for TRPC6 inhibitor project, cell-based; shares compounds with TRPC6 inhibitor; parental HEK293 membrane potential dye fluorescence; membrane potential signal change, % at 10 µM; 920 tested, 60% active;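 active = membrane potential signal shifting up or down by more than 3 SD of buffer-only wells, on both duplicate plates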
HEK293 MPD ctr-2 – parental HEK293 membrane potential modulation, confirmation, counter-screen for TRPC6 modulator project, cell-based. shares compounds with TRPC6 inhibitor. membrane potential signal change, % at 10 µM. 2,400 tested, 51% active. membrane potential dye fluorescence;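 active = membrane potential signal moves up or down beyond 5 SD from buffer-only wells, on both duplicate plates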
HEK293 MPD ctr 2-2 – second check of TRPC6 modulator effects in parental HEK293 cells. shares compounds with TRPC6 inhibitor. membrane potential dye fluorescence; after compound, maximal acetylcholine stimulation. inhibition, % at 10 µM. 2,400 tested, 14% active. AID 488926;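 active = membrane potential signal drops by more than 5 SD from the mean control signal, in both duplicate plates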;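 also: plate controls were acetylcholine ECmax control wells for no effect and buffer only wells for full effect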
TRPC4 ctr mod – TRPC4 modulation by TRPC6 hit compounds, confirmation, selectivity assay for TRPC6 modulator project, cell-based, HEK293 TRPC4/mu-opioid, membrane potential dye, mouse; shares compounds with TRPC6 inhibitor; membrane potential fluorescence; percent change from control (negative = decrease, positive = increase), % at 10 µM; 2,400 tested, 69% active; AID 488927, 2010;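 active = membrane potential signal moved up or down beyond 5 SD of buffer control wells, in both duplicate plates, actives on both sides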;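 also: plate controls were assay buffer wells for no effect and DAMGO maximal-effect wells for full effect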
TRPC4/MOR inh 2 – mouse TRPC4 off-target activity of TRPC6 modulators, second screen. 2,400 tested, 55% active. shares compounds with TRPC6 inhibitor. AID 488928. inhibition, % at 10 µM. HEK293 TRPC4/mu-opioid, membrane potential dye fluorescence; stimulated with maximal-effect DAMGO;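 active = drop in membrane potential signal beyond 5 SD of the control wells in both duplicate plates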;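 also: TRPC4 counter screen for TRPC6 hits run under conditions tuned for TRPC6 not TRPC4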
TRPC6 block conf – mouse TRPC6 channel inhibitors, confirmation, HEK293 cells, membrane potential dye, duplicate. ACh-evoked depolarization. AID 488960, 2010. inhibition, % at 10 µM. 3,300 tested, 43% active. shares compounds with TRPC6 inhibitor;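 active = fluorescence ratio falls more than 5 SD below the full-stimulation control mean, in both duplicate runs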;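 also: integrated fluorescence ratio of peak minus minimum over baseline after agonist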
TRPC6 act confirm – mouse TRPC6 channel activators, confirmation, HEK293 cells, membrane potential dye, duplicate | shares compounds with TRPC6 inhibitor | HEK293-TRPC6 membrane potential dye fluorescence, FDSS | activation, % at 10 µM | 2,800 tested, 11% active;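 active = ratio signal rise beyond 5 SD above unstimulated control wells' mean, seen in both duplicate runs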;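 also: plate controls were buffer EC0 wells for no effect and acetylcholine ECmax response for full effect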
Numbers without * were called inactive; i = inactive; . = no result given.

SMILES	TRPC4 inh	TRPC4 agonist	TRPC6 activator	TRPC6 inhibitor	Yeast superoxide	TRPC4 potent	TRPC4 spec 2	TRPC4 spec	HEK293 MPD ctr 2-1	HEK293 MPD ctr-1	HEK293 MPD ctr-2	HEK293 MPD ctr 2-2	TRPC4 ctr mod	TRPC4/MOR inh 2	TRPC6 block conf	TRPC6 act confirm
CC(C)N1CC2=C(OC(N)=C(C#N)C2c2cccnc2)/C(=C/c2cccnc2)C1 (stereo not given)	i	i	i	-5*	106	i	.	.	.	.	91%*	i	i	i	i	i
CCOCCCNC(=S)N1CCCN(c2nc3cc(C)c(C)cc3cc2C#N)CC1	i	i	i	i	104	i	.	.	.	.	.	.	.	.	.	.
CCc1ccc(C(=O)N2CCCN(C)CC2)s1	i	i	i	i	82	i	.	.	.	.	.	.	.	.	.	.
CC(=O)Nc1ccc(CN2CCN(C3CCCC3)C(CCO)C2)cc1 (stereo not given)	i	i	i	-6.9*	95	i	i	i	i	i	.	.	.	.	i	i
CCCC[n+]1ccc(-c2nc3ccc([N+](=O)[O-])cc3[nH]2)cc1	i	i	i	-6.8*	87	i	56%*	-17%*	-90%*	-262%*	.	.	.	.	73%*	i
Cc1cc(N)c2cc(NC(=O)/C=C/c3ccccc3Cl)ccc2n1	i	i	i	-5.5*	87	i	.	.	.	.	i	i	i	i	i	i

Assay outcomes from PubChem.
